Assay results taken from paper PMC6703927 (ACS chemical neuroscience, 2019).

Key:
[1] = target: T1, DAT (Rattus norvegicus, UniProt P23977); assay: Synaptosomal dopamine uptake assay, striatal synaptosomes; assay type: biochemical
[2] = test system: DAT W84L; conditions: cited from earlier work
[3] = test system: hDAT Y156F; conditions: cited from earlier work
[4] = target: hNET (Homo sapiens, UniProt P23975); assay type: cell-based; conditions: hDAT vs hNET
Outline: (§1)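 MDCK cells stably expressing hDAT, hNET or hSERT were kept in DMEM with 10% FBS, pen/strep and blasticidin (5 μg/mL) at 37 °C, 5% CO2. Radiolabeled neurotransmitter uptake ([3H]-DA, [3H]serotonin) was measured against test compound dose. Results were normalized to percent of the highest response, and IC50 was fitted by nonlinear regression from three independent experiments.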

[5] = target: hSERT (Homo sapiens, UniProt P31645); assay type: cell-based; conditions: hDAT vs SERT
Outline: as §1

[6] = test system: wild type DAT; assay: [3H]-DA uptake kinetic assay, transiently transfected COS-7 cells; assay type: cell-based, human; conditions: for Vmax of dopamine uptake: vehicle 71.5 ± 6.12
Outline: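 WT human DAT was transiently expressed in COS-7 cells (TransIT-LT1). [3H]-dopamine saturation uptake was run with vehicle, 1 μM or 5 μM test compound. Vmax and Km were obtained from a Michaelis-Menten nonlinear regression fit. Figure data and kinetic constants are averaged over four independent experiments.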

[7] = target: WT-DAT (Homo sapiens, UniProt Q01959); assay: DA uptake inhibition assay, transfected COS-7 cells; assay type: cell-based; conditions: read-out: IC50 DA uptake inhibition; WT-DAT transfected COS-7 cells
[8] = target: Y156F-DAT (Homo sapiens, UniProt Q01959, Y156F); assay: DA uptake inhibition assay, transfected COS-7 cells; assay type: cell-based
Outline: (§2)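 COS-7 cells (DMEM, 10% FBS, pen/strep, 37 °C, 5% CO2) were transiently transfected with WT or mutant human DAT using TransIT-LT1. Dopamine uptake was measured across a dose-response of test compound. Responses were normalized, and IC50 was obtained by nonlinear regression. Means and SEM come from three independent experiments, with the mutant compared against WT-DAT.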

[9] = target: Y335A-DAT (Homo sapiens, UniProt Q01959, Y335A); assay: as above; assay type: cell-based
Outline: as §2

[10] = target: T2, DAT-XC/W84C (Homo sapiens, UniProt Q01959, C306A/W84C); assay: DA uptake dose-response inhibition assay, transiently expressed DAT mutant; assay type: cell-based; conditions: W84C vs DAT-XC
T2 sequence (Q01959 1-620 W84C/C306A): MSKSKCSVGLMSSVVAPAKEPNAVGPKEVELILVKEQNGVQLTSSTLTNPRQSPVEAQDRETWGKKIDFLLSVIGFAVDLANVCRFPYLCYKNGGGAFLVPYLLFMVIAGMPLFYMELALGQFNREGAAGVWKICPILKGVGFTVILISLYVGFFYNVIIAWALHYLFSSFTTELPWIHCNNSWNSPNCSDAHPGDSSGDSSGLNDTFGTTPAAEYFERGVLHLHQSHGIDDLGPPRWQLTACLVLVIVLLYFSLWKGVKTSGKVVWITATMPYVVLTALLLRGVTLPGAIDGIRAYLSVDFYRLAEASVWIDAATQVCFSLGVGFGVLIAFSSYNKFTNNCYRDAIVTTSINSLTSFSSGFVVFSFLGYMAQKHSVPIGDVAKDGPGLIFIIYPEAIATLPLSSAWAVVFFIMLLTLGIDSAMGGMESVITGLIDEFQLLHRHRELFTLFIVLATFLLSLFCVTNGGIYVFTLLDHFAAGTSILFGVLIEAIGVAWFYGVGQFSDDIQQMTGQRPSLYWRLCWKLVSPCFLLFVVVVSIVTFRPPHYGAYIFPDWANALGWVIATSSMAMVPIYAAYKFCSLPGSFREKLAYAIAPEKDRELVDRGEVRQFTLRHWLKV
Outline: (§3)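 Mutants were made by site-directed mutagenesis. Single mutants used human WT DAT as background, and double cysteine mutants used C306A-DAT (DAT-XC). DA uptake dose-response gave IC50s from three or more independent experiments. Cysteine mutant IC50s were compared with DAT-XC, and D476 mutant IC50s with DAT-WT, by paired Student's t test.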

[11] = test system: DAT mutant D385C; assay: as above; assay type: cell-based, human; conditions: D385C vs DAT-XC
Outline: as §3

[12] = test system: DAT mutant D476N; assay: as above; assay type: cell-based, human; conditions: D476N vs DAT-WT
Outline: as §3

[13] = target: T2, DAT-XC/W84C; assay: SCAM MTSEA-biotin biotinylation, HEK-293 cells; assay type: cell-based
[14] = test system: DAT cysteine mutant D385C; assay: SCAM MTSEA-biotin biotinylation, HEK-293 cells; assay type: cell-based, human; conditions: 20 μM KM822 coincubation
Outline: (§4)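 SCAM used HEK-293 cells (Lipojet transfection) expressing N-terminally HA-tagged cysteine mutants on the C306A background. Cells were incubated with test compound (20 μM) before MTSEA-biotin labeling. Biotinylated DAT was pulled down on streptavidin beads and immunoblotted with anti-HA antibody. It was normalized to total DAT from unpurified lysates, then to the untreated band.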

[15] = test system: DAT cysteine mutant T473C; assay: SCAM MTSEA-biotin biotinylation, HEK-293 cells; assay type: cell-based, human; conditions: 20 μM KM822 coincubation
Outline: as §4

[16] = test system: DAT cysteine mutant R544C; assay: SCAM MTSEA-biotin biotinylation, HEK-293 cells; assay type: cell-based, human; conditions: 20 μM KM822 coincubation
Outline: as §4

[17] = test system: DAT-XC/T316C; assay: SCAM MTSEA-biotin biotinylation, HEK-293 cells; assay type: cell-based, human
Outline: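 HEK-293 cells (Lipojet transfection) expressed HA-tagged DAT-XC/T316C. […] Streptavidin-purified biotinylated DAT was immunoblotted with anti-HA, normalized to total DAT in unpurified lysate, then to the untreated band. Eight independent experiments were run.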

[18] = test system: DAT-XC/A372C; assay: SCAM MTSEA-biotin biotinylation, HEK-293 cells; assay type: cell-based, human
[19] = target: T1, DAT; assay: Ex vivo slice fast scan cyclic voltammetry, Nucleus accumbens; conditions: 50 μM KM822, NAc slices
Outline: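 Rats were anesthetized with 2.5% isoflurane for 3 min and decapitated, and coronal NAc slices were cut into oxygenated ACSF (pH 7.4). After 30 min recovery at room temperature, slices were recorded at 32 °C by carbon-fiber microelectrode. Single pulses (400 μA, 4 ms, monophasic) were given every 3 min until baseline stabilized over three stimulations.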

[20] = test system: DAT Y335A; conditions: cited from earlier work
[21] = test system: DAT-XC/T316C; conditions: DAT-XC/T316C in the presence of cocaine; cited from earlier work
[22] = test system: DAT-XC/A372C; conditions: DAT-XC/A372C treated with cocaine; cited from earlier work

T1 sequence (P23977 whole entry): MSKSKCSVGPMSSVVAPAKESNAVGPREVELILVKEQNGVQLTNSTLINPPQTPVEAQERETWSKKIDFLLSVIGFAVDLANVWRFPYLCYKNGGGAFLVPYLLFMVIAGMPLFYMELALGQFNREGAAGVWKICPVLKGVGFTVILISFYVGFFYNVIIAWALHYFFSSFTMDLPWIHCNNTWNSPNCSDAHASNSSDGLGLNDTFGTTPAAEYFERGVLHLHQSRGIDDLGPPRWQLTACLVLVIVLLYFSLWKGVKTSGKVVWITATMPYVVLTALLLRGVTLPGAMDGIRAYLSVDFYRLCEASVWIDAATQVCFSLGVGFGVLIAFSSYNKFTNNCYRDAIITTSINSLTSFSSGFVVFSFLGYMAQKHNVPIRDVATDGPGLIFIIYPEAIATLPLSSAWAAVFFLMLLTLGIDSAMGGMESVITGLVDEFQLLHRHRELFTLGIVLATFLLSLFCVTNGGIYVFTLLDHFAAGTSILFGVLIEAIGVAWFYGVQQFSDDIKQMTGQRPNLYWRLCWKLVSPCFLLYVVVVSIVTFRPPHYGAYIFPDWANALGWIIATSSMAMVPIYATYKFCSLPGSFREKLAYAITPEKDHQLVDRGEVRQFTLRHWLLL
Sequence of Y156F-DAT (Q01959 whole entry Y156F): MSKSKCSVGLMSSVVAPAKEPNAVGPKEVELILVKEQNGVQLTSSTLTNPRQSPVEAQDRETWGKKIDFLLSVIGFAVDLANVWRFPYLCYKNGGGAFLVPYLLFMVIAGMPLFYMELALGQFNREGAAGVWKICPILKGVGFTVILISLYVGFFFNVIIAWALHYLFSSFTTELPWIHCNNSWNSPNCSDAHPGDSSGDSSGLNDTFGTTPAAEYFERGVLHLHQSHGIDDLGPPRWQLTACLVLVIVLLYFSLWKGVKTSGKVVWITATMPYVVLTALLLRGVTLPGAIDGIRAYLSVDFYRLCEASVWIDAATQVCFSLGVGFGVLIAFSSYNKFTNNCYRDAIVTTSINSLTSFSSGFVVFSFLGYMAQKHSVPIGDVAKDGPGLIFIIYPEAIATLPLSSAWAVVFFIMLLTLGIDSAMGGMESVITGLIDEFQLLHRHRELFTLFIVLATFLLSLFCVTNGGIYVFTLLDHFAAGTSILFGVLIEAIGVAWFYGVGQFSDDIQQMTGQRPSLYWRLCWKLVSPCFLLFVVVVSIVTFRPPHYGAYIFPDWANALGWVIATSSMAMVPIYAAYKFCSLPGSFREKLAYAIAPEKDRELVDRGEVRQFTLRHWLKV
Sequence of Y335A-DAT (Q01959 whole entry Y335A): as the sequence (Q01959 whole entry Y156F) above, with F156Y, Y335A counted along it
Sequence of WT-DAT (Q01959 whole entry): as the sequence (Q01959 whole entry Y156F) above, with F156Y counted along it
Sequence of hNET (P23975 whole entry): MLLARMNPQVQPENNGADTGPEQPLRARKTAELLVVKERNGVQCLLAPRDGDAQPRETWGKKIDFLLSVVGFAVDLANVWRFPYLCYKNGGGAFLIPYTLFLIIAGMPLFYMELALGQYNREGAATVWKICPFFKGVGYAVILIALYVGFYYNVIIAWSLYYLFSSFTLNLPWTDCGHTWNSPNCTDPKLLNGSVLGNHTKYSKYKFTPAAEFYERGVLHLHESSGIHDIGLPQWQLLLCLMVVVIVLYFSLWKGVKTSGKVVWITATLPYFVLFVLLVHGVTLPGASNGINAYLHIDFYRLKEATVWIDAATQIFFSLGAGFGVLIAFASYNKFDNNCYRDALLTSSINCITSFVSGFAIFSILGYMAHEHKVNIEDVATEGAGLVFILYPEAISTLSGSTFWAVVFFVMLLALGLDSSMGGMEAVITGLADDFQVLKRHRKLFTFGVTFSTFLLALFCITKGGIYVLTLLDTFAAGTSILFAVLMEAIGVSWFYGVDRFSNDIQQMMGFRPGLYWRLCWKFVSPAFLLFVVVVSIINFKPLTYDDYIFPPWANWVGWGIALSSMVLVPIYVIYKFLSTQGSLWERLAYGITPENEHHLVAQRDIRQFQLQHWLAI
Sequence of hSERT (P31645 whole entry): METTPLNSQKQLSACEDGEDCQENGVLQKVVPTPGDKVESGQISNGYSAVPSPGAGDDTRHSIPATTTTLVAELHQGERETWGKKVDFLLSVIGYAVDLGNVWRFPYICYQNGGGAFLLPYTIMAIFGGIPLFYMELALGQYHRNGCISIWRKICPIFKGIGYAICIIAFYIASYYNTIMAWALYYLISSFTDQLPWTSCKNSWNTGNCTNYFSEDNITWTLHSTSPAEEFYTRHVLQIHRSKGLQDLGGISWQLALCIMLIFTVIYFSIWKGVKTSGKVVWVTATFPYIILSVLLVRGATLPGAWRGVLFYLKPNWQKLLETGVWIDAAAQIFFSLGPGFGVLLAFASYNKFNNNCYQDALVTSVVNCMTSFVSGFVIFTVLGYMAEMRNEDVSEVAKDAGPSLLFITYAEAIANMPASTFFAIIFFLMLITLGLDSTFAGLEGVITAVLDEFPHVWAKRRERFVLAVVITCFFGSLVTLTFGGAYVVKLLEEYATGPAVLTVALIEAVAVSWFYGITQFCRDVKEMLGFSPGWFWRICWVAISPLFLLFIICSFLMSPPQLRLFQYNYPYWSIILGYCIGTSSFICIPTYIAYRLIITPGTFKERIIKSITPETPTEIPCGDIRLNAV

Fc1ccc(C(OCCN2CCN(CCCc3ccccc3)CC2)c2ccc(F)cc2)cc1 [GBR12909]
total DA uptake in striatal synaptosomes ([1]; 1 μM GBR12909): significantly blocked | change of apparent potency in W84 to leucine mutant [2]: decrease in apparent potency

CCCCN1[C@@H]2CC[C@H]1CC(OC(c1ccc(F)cc1)c1ccc(F)cc1)C2 (some centres unmarked) [JHW-007]
potency change by Y156F mutation [3]: significantly reduced

CCc1ccc2[nH]c3nc(SCCNS(=O)(=O)c4ccc(NC(C)=O)cc4)nnc3c2c1 [KM822]
potency for hDAT transport inhibition higher than for hNET [4]: 30 folds | potency for hDAT transport inhibition higher than for SERT [5]: 50 folds | Vmax of dopamine uptake ([6]; in the presence of 1 μM KM822): 65.8 ± 8.71 μmol/min/well | Vmax of dopamine uptake ([6]; in the presence of 5 μM KM822): 57.9 ± 4.15 μmol/min/well | manner of dopamine uptake inhibition ([6]; uptake kinetics): noncompetitive | IC50 [7]: 3.8 ± 0.88 µM | potency in Y156F-DAT mutant as compared to WT-DAT ([8]; COS-7 cells): unchanged | IC50 ([8]; read-out: IC50 DA uptake inhibition, Y156F-DAT transfected COS-7 cells): 3.3 ± 0.45 µM | potency reduction in Y335A mutant vs WT-DAT ([9]; COS-7 cells): 3 fold | IC50 ([9]; read-out: IC50 DA uptake inhibition, Y335A-DAT transfected COS-7 cells): 12.8 ± 1.4 µM | change of potency in mutant [10]: increase in potency | change of apparent potency in mutant [11]: lowered | change of apparent potency in mutant [12]: lowered | effect on MTSEA-biotin biotinylation ([13]; 20 μM KM822 coincubation): significantly decreased | effect on MTSEA-biotin biotinylation [14]: no effect | effect on MTSEA-biotin biotinylation [15]: no effect | effect on MTSEA-biotin biotinylation [16]: no effect | effect on MTSEA-biotin labeling ([17]; 20 μM KM822): increased | effect on MTSEA-biotin labeling ([18]; 20 μM KM822): no significant change | effect on stimulated DA release / cocaine-induced changes in DA release [19]: did not affect | effect on cocaine-induced inhibition of DA uptake (app Km) ([19]; cumulative cocaine, significant at 30 μM cocaine): significantly reduced

NC(=O)C[S@+]([O-])C(c1ccccc1)c1ccccc1 [S-modafinil]
potency change by Y156F mutation [3]: significantly reduced

CN1[C@@H]2CC[C@H]1C[C@@H](OC(c1ccccc1)c1ccccc1)C2 [benztropine]
change of apparent potency in W84 to leucine mutant [2]: decrease in apparent potency

COC(=O)[C@H]1[C@@H](OC(=O)c2ccccc2)C[C@@H]2CC[C@H]1N2C [cocaine]
effect on MTSEA-biotin labeling ([13]; 100 μM cocaine coincubation): not affected | effect on MTSEA-biotin labeling ([17]; 100 μM cocaine): increased labeling | effect on MTSEA-biotin labeling ([18]; 100 μM cocaine): no change in labeling | total DA uptake in striatal synaptosomes ([1]; 100 μM cocaine): significantly blocked | change of apparent potency in W84 to leucine mutant [2]: increased apparent potency | binding affinity change by Y156F mutation [3]: unaffected | potency change by Y335A mutation [20]: markedly impairs | labeling with a maleimide-based biotin molecule [21]: increased labeling | labeling with a maleimide-based biotin molecule [22]: no change in labeling
